Efflux pump mplx: inhibitors of Candida efflux pumps in yeast, primary screen, S. cerevisiae, Nile Red, multiplex | S. cerevisiae Candida pump triplex | inhibition, % at 10 µM | hit rate 0.44% among 330,000;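 active = plate passing quality check with inhibition over a set limit, or well fluorescence over plate mean plus 4 SD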;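 also: Nile Red retained in pooled yeast measured as flow cytometry median fluorescence; 0% = buffer negative control and 100% = Enniatin B positive control; higher means more Nile Red kept so more efflux inhibition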
TbMetRS inhib: T. brucei MetRS inhibitors, primary screen, biochemical, luminescence. inhibition, % at 11.9 µM. purified T. brucei MetRS, ATP depletion, Kinase-Glo luminescence. hit rate 0.4% among 360,000;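 active = inhibition above a per-plate cutoff of the control wells' mean inhibition plus 3 SD, cut at about 5.5% in these data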;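 also: 0% = DMSO wells median and 100% = median of wells with control inhibitor compound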
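Material: parasite MetRS enzyme / Replication: singlicate, one well per compound / Signal: luminescence of leftover ATP / Schedule: 2 h aminoacylation at 25 °C after 15 min preincubation / Medium: HEPES-MgCl2-KCl buffer plus DTT, spermine, BSA, pyrophosphatase / Doses: 11.9 µM single point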
AHR activator: AHR activators, primary screen, cell-based, luminescence, luciferase reporter, human; activation, % at 5 µM; AHR-responsive luciferase reporter cells; hit rate 2.5% among 320,000; Aryl hydrocarbon receptor (Homo sapiens), P35869; AID 2796, 2010; in the data active = activation above about 47%;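 also: 0% = vehicle wells and 100% = reference agonist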
Target sequence (P35869 whole entry, looked up): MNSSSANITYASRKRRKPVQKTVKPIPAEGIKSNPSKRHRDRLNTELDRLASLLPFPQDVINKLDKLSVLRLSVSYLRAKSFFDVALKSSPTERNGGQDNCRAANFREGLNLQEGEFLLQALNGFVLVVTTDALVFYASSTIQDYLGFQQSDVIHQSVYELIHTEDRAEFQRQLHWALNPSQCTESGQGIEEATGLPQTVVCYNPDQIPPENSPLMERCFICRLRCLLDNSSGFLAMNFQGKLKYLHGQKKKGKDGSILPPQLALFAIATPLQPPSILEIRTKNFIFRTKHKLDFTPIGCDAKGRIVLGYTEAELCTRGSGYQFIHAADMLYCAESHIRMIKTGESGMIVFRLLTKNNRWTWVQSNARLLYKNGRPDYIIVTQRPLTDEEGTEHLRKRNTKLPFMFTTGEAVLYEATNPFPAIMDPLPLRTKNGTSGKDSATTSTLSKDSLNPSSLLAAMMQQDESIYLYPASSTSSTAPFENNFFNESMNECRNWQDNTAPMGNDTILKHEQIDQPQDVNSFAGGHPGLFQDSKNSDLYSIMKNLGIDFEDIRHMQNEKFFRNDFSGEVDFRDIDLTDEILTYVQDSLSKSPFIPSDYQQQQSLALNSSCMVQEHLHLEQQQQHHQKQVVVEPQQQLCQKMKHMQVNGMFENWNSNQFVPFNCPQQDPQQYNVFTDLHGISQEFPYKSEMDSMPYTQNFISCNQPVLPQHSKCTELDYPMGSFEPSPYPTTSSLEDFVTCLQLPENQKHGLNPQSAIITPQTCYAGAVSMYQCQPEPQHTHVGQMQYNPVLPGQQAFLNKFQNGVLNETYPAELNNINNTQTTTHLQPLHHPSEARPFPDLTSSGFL
TAG inh: inhibitors of triacylglycerol accumulation, primary screen, cell-based, uHTS, fluorescence, H9c2; H9c2 cells, Nile Red lipid (TAG) fluorescence; cells loaded with 200 µM oleic acid; inhibition, % at 12.5 µM; hit rate 0.66% among 230,000; AID 651582, 2012;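 active = pattern-corrected inhibition of lipid staining of at least 50% with the nuclear-stain viability signal not falling by more than 50%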;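 also: 0% = DMSO wells and 100% = triacsin C control wells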
SMARCA2 activ: SMARCA2 (BRM) function activators, primary screen, cell-based, luminescence, high throughput | activation, % at 9.1 µM | MG213 cells, MMTV-luciferase reporter, dexamethasone, overnight | hit rate 1% among 370,000; in the data active = activation above about 7.8%;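 also: 0% = vehicle wells and 100% = reference activator wells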
Active calls of the source: *; nt = not tested or not shown. Rows were chosen to be rich in hits. Some 4.1% of all compounds tested hit in one or more screens of this group.

SMILES | Efflux pump mplx | TbMetRS inhib | AHR activator | TAG inh | SMARCA2 activ
COc1ccc(OC)c2sc(NC(=O)c3ccc(S(=O)(=O)N(C)C)cc3)nc12 | 0.2 | -0.1 | 69.0* | 18.7 | -4.0
Cc1cc(N2CCN(C)CC2)nc2ccc(NC(=S)NCCN3CCc4ccccc4C3)cc12 | 0.6 | -0.6 | 9.2 | 13.9 | 7.9*
O=C(Nc1ccccn1)c1cc2ccccc2cc1O | -0.1 | 2.8 | 68.3* | nt | nt
Cc1ccccc1CNC(=O)C1CCCN(c2ncccn2)C1 (stereo unspecified) | nt | nt | nt | nt | -2.9
NC(=S)NN=Cc1ccc(-c2ccc(S(=O)(=O)Nc3ncccn3)cc2)o1 | -0.1 | 0.7 | 9.8 | -3.8 | -1.3
COCCN1Cc2cc(C(=O)OC)c3c(c2C1=O)c1ccccc1n3S(=O)(=O)c1ccc(C)cc1 | nt | nt | nt | nt | -4.7
CCN1CCCCC(NC(=O)c2ccc(F)c(F)c2)C1=O (stereo unspecified) | nt | nt | nt | nt | -3.4
COC(=O)C1=C(C)N(Cc2cccc(C(F)(F)F)c2)C(=NCc2ccc3c(c2)OCO3)NC1c1cccc(F)c1 (stereo unspecified) | nt | nt | nt | nt | -4.2
OCCCCC#Cc1c(-c2ccsc2)sc2ccccc12 | -0.1 | -0.1 | 49.0* | -10.7 | 0.8
O=C(O)COc1ccccc1/C=N/NC(=O)c1cc2ccccc2cc1O | 0.0 | 2.5 | 58.1* | 16.4 | 1.2
CCC(C)Nc1nc(N)c([N+](=O)[O-])c(Nc2ccccc2OC)n1 (stereo unspecified) | 0.1 | 0.1 | 69.4* | 1.5 | -0.3
O=C1/C(=C/c2cccc([N+](=O)[O-])c2)Oc2cc(O)ccc21 | 0.0 | -0.9 | 3.7 | nt | -0.8
O=C(Nc1cccc(-c2cn3c(n2)SCC3)c1)c1ccc2c(c1)OCO2 | 0.1 | 0.9 | 50.2* | -0.2 | -0.4
COc1ccc(-c2nnc(OC)c3ccccc23)cc1 | 0.0 | -0.5 | 42.4 | 0.6 | -0.2
Cc1ccc2nc(-c3ccc(NC(=O)CN4C(=O)c5ccccc5C4=O)cc3)sc2c1 | -1.4 | 0.2 | 7.6 | nt | 16.4*
c1ccc(CN2CCN(Cc3nnc(-c4ccccc4)o3)CC2)cc1 | 0.0 | -0.6 | 0.7 | 3.0 | 7.9*
COc1ccccc1/C=C/C(=O)c1ccccc1 | 0.0 | -0.5 | nt | nt | 5.7
CCN1CCN(Cc2ccc(NC(=O)c3ccc(C)c(NC(=O)c4cc(-c5ccc(Br)cc5)n[nH]4)c3)cc2C(F)(F)F)CC1 | 0.0 | -0.5 | 0.4 | 65.9* | 0.3
O=c1c2ccccc2nc(-c2ccc(Cl)c(Cl)c2)n1O | -0.1 | -0.4 | 7.0 | 4.8 | 2.7
O=C(N[C@H](Cc1ccccc1)C(=O)NCc1ccco1)[C@H]1O[C@@H](n2ccc(=O)[nH]c2=O)[C@H](O)[C@@H]1O | nt | nt | nt | nt | 4.2
COc1ccccc1/C=N\Nc1cn[nH]c(=O)c1Cl | -0.1 | -0.5 | 47.9* | 6.5 | -1.0
O=C1C=C(c2cccc(CO)c2)C[C@@H](c2ccc3c(c2)OCO3)C1 | 0.1 | -0.3 | 73.4* | -7.7 | -0.2
CC(NC(=O)/C(C#N)=C/c1ccc(N2CCOCC2)cc1)c1ccccc1 (stereo unspecified) | -0.3 | -0.5 | 47.3* | nt | -4.7
Cc1ccc(NC(=O)Nc2cccc(C)n2)c(C)c1 | -0.1 | -1.0 | 56.3* | -11.4 | 3.1
CCCC[C@H]1C2CC(OC(=O)Nc3cccc(C(F)(F)F)c3)C(C2)[C@H]2CCCCN21 (stereo partly specified) | nt | nt | nt | nt | -4.5
SMILES | Efflux pump mplx | TbMetRS inhib | AHR activator | TAG inh | SMARCA2 activ
Cn1c(-c2ncc(F)cc2F)cc2onc(-c3c(F)cccc3Cl)c2c1=O | -0.1 | 0.4 | 50.2* | 14.9 | 7.1
N#Cc1c(N)c2ccccn2c1C(=O)c1ccc(Br)cc1 | 0.0 | -1.2 | 61.4* | nt | 1.4
COC(=O)C1=C(C)N(C)C(=NCC2CC2)NC1c1ccccc1C(F)(F)F (stereo unspecified) | nt | nt | nt | nt | 4.7
COc1ccc(S[C@]2(C(=O)N3CCN(C(C)=O)CC3)CC(=O)N(C(=O)/C=C/c3ccccc3)[C@@H]2c2ccc(OC)cc2)cc1 | nt | nt | nt | nt | -1.7
CC(COc1ccc(S(C)(=O)=O)cc1)CN1CCC(C(O)(c2ccccc2)c2ccccc2)CC1 (stereo unspecified) | nt | nt | nt | nt | -1.1
O[C@H](COc1ccccc1)CN1CCC(C(O)(c2ccccc2)c2ccccc2)CC1 | nt | nt | nt | nt | -3.7
O=C(O)C1CC(c2ccccc2)=Nc2ccccc2S1 (stereo unspecified) | 0.0 | -0.4 | 52.9* | -19.2 | 3.4
CC(C)C[C@@H]1NC(=O)[C@@H]2CSCCS(=O)(=O)N2C1=O | nt | nt | nt | nt | -2.2
CN1C(=S)SC(N(O)C(=O)Nc2cccc3ccccc23)C1(C)C (stereo unspecified) | -0.2 | -1.0 | 75.1* | nt | 1.8
O=C1/C(=C\c2ccc(Cl)c(Cl)c2)CN(C(=O)CCN2CCOCC2)C/C1=C/c1ccc(Cl)c(Cl)c1 | nt | -0.3 | nt | 62.7* | -7.3
CCN1CCN(Cc2ccc(NC(=O)c3cc(NC(=O)c4cncc(-c5ccc(C#N)cc5)c4)cc(OC)c3)cc2C(F)(F)F)CC1 | nt | -0.7 | 1.7 | 95.3* | 7.6
O=c1c(Cl)c(N2CCCCC2)cnn1-c1nc2ccccc2[nH]1 | 0.2 | -3.2 | -9.2 | nt | 0.1
CCc1nc(SCc2ccc(OC)cc2)n[nH]1 | 0.0 | -0.8 | 21.5 | nt | -0.8
CCCc1cc(=O)[nH]c(SCC(=O)c2c[nH]c3ccccc23)n1 | -0.1 | -0.5 | 24.4 | 13.4 | -1.7
c1ccc(-n2ncc3c(N4CCN(CCOc5cccc6ccccc56)CC4)ncnc32)cc1 | 0.2 | -0.7 | 49.1* | 27.3 | -0.1
COC(=O)[C@]12CCCCC=C1N(Cc1ccc(OC)cc1)C(=O)[C@@H]2CC(=O)NCc1ccccc1 | nt | nt | nt | nt | -2.6
Nc1cc(Cl)nc(N/N=C/c2c(O)ccc3ccccc23)n1 | -0.2 | -1.1 | 55.1* | nt | -0.5
O=C(CCc1ccccc1-c1ccccc1CCNC(=O)c1c(F)cccc1F)NCc1ccccc1 | nt | nt | nt | nt | -1.3
O=C(NNC(=O)c1sccc1-n1cccc1)c1cccs1 | -0.1 | 2.5 | 47.1* | -3.1 | -1.3
COc1ccc(C2CC(=O)C(c3cccc(OC)c3)=CN2Cc2ccccc2)cc1 (stereo unspecified) | nt | nt | nt | nt | -1.5
CN(CC#Cc1ccccc1)C(N)=NC(=O)/C=C/c1ccccc1 | nt | nt | nt | nt | 0.7
Cc1cc(C)c2sc(NC(=O)c3ccc([N+](=O)[O-])o3)nc2c1 | 0.0 | 0.1 | 8.7 | 56.8* | -2.4
CC(=O)CC[C@H]1CC[C@]2(CCCN(C(=O)c3ccno3)C2)O1 | nt | nt | nt | nt | 0.9
O=C(Nc1ccccc1)C(=O)Nc1ccccn1 | 0.0 | -0.4 | 2.2 | nt | 8.0*
CCN1CCn2c3c(c4cc(Br)ccc42)CCCC31 (stereo unspecified) | 0.1 | -1.4 | 48.6* | nt | 2.0
Cc1cc(Nc2ccc(C)c(Br)c2)n2nc(C)nc2n1 | -0.1 | 0.4 | 60.5* | 22.4 | -0.6
Cc1ccc(-c2nc(NCCN3CCOCC3)c3ccccc3n2)cc1 | -0.1 | 0.5 | 65.5* | nt | 4.9
N/C(=N\OC(=O)COc1ccc(Br)cc1)c1ccncc1 | 0.0 | -1.0 | 4.6 | nt | -1.9
CS(=O)(=O)c1ccc2nc(NC(=O)CCS(=O)(=O)c3ccccc3)sc2c1 | 0.0 | 0.2 | 2.8 | nt | 0.1

Screens as filed in PubChem BioAssay.
